Each block holds one compound with its values, some of them ahead of it. The source made the active and inactive calls. No cut-off for these calls is given here.
Tests used:
[1] = molecular target: Cannabinoid receptor 1 (Homo sapiens) (UniProt P21554); assay: Inhibition of CB1 receptor at 10 uM by radioligand displacement assay
In short: (§1)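 Off-target radioligand binding panel. Test compound at 10 µM. Each assay had at least 6 control wells, with or without vehicle, for soluble compounds. Values are percent inhibition of radioligand binding. ≥50% inhibition was scored as a positive response.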

[2] = molecular target: Endothelin-1 receptor (Homo sapiens) (UniProt P25101); assay: Inhibition of Eta receptor at 10 uM by radioligand displacement assay; in short: as §1
[3] = Inhibition of Sodium channel at 10 uM by radioligand displacement assay; in short: as §1
[4] = molecular target: Muscarinic acetylcholine receptor M1 (Homo sapiens) (UniProt P11229); assay: Inhibition of M1 receptor at 10 uM by radioligand displacement assay; in short: as §1
[5] = molecular target: Muscarinic acetylcholine receptor M2 (Homo sapiens) (UniProt P08172); assay: Inhibition of M2 receptor at 10 uM by radioligand displacement assay; in short: as §1
[6] = molecular target: 5-hydroxytryptamine receptor 7 (Homo sapiens) (UniProt P34969); assay: Inhibition of 5HT7 receptor at 10 uM by radioligand displacement assay; in short: as §1
[7] = molecular target: Sodium-dependent dopamine transporter (Homo sapiens) (UniProt Q01959); assay: Inhibition of dopamine transporter at 10 uM by radioligand displacement assay
In short: (§2)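 Off-target panel: radioligand binding to each receptor, channel or transporter with test compound at 10 µM; activity reported as percent inhibition of specific binding. At least 6 control wells with or without vehicle per assay. Inhibition of 50% or greater counted as a positive response.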

[8] = Inhibition of Small conductance calcium-activated potassium channel at 10 uM by radioligand displacement assay; in short: as §1
[9] = molecular target: Muscarinic acetylcholine receptor M3 (Homo sapiens) (UniProt P20309); assay: Inhibition of M3 receptor at 10 uM by radioligand displacement assay; in short: as §1
[10] = molecular target: Vasopressin V1a receptor (Homo sapiens) (UniProt P37288); assay: Inhibition of V1a receptor at 10 uM by radioligand displacement assay; in short: as §1
[11] = molecular target: Type-1 angiotensin II receptor (Homo sapiens) (UniProt P30556); assay: Inhibition of AT1 receptor at 10 uM by radioligand displacement assay; in short: as §1
[12] = molecular target: C-X-C chemokine receptor type 2 (Homo sapiens) (UniProt P25025); assay: Inhibition of CXCR2 receptor at 10 uM by radioligand displacement assay; in short: as §1
[13] = molecular target: 5-hydroxytryptamine receptor 5A (Homo sapiens) (UniProt P47898); assay: Inhibition of 5HT5A receptor at 10 uM by radioligand displacement assay; in short: as §1
[14] = Inhibition of L-type calcium channel at 10 uM by radioligand displacement assay; in short: as §1
[15] = Inhibition of MT1 receptor at 10 uM by radioligand displacement assay; in short: as §1
[16] = molecular target: Adenosine receptor A1 (Homo sapiens) (UniProt P30542); assay: Inhibition of adenosine A1 receptor at 10 uM by radioligand displacement assay; in short: as §1
[17] = molecular target: D(1A) dopamine receptor (Homo sapiens) (UniProt P21728); assay: Inhibition of dopamine D1 receptor at 10 uM by radioligand displacement assay; in short: as §2
[18] = molecular target: Sodium-dependent noradrenaline transporter (Homo sapiens) (UniProt P23975); assay: Inhibition of norepinephrine […] at 10 uM by radioligand displacement assay; in short: as §2
[19] = molecular target: Thromboxane A2 receptor (Homo sapiens) (UniProt P21731); assay: Inhibition of TP receptor at 10 uM by radioligand displacement assay; in short: as §1
[20] = molecular target: Histamine H1 receptor (Homo sapiens) (UniProt P35367); assay: Inhibition of H1 receptor at 10 uM by radioligand displacement assay; in short: as §1
[21] = molecular target: Galanin receptor type 2 (Homo sapiens) (UniProt O43603); assay: Inhibition of GAL2 receptor at 10 uM by radioligand displacement assay; in short: as §1
[22] = molecular target: 5-hydroxytryptamine receptor 1A (Homo sapiens) (UniProt P08908); assay: Inhibition of 5HT1A receptor at 10 uM by radioligand displacement assay; in short: as §1
[23] = molecular target: 5-hydroxytryptamine receptor 3A (Homo sapiens) (UniProt P46098); assay: Inhibition of 5HT3 receptor at 10 uM by radioligand displacement assay; in short: as §1
[24] = molecular target: Beta-1 adrenergic receptor (Homo sapiens) (UniProt P08588); assay: Inhibition of Beta1 adrenergic receptor at 10 uM by radioligand displacement assay; in short: as §1
[25] = molecular target: Neuropeptide Y receptor type 2 (Homo sapiens) (UniProt P49146); assay: Inhibition of Y2 receptor at 10 uM by radioligand displacement assay; in short: as §1
[26] = molecular target: C-C chemokine receptor type 1 (Homo sapiens) (UniProt P32246); assay: Inhibition of CCR1 receptor at 10 uM by radioligand displacement assay; in short: as §1
[27] = molecular target: Substance-K receptor (Homo sapiens) (UniProt P21452); assay: Inhibition of NK2 receptor at 10 uM by radioligand displacement assay; in short: as §1
[28] = Inhibition of alpha2 adrenergic receptor at 10 uM by radioligand displacement assay; in short: as §2
[29] = Inhibition of delta2 opioid receptor at 10 uM by radioligand displacement assay; in short: as §2
[30] = Inhibition of Smt-tagged S-nitrosoglutathione reductase expressed in Escherichia coli using […] as substrate for 3 mins by spectrophotometric analysis; settings: read-out: IC50
[31] = molecular target: Kappa-type opioid receptor (Homo sapiens) (UniProt P41145); assay: Inhibition of Kappa opioid receptor at 10 uM by radioligand displacement assay; in short: as §1
[32] = tested on: A549; assay: Cytotoxicity against human A549 cells after 48 hrs by MTS assay; format: cell-based; settings: A549, 48 h
[33] = molecular target: Adenosine receptor A2a (Homo sapiens) (UniProt P29274); assay: Inhibition of adenosine A2a receptor at 10 uM by radioligand displacement assay; in short: as §1
[34] = Inhibition of chloride channel at 10 uM by radioligand displacement assay; in short: as §2
[35] = molecular target: Adenosine receptor A3 (Homo sapiens) (UniProt P0DMS8); assay: Inhibition of adenosine A3 receptor at 10 uM by radioligand displacement assay; in short: as §2
[36] = molecular target: Neuromedin-K receptor (Homo sapiens) (UniProt P29371); assay: Inhibition of NK3 receptor at 10 uM by radioligand displacement assay; in short: as §1
[37] = Inhibition of alpha1 adrenergic receptor at 10 uM by radioligand displacement assay; in short: as §2
[38] = molecular target: Neurotensin receptor type 1 (Homo sapiens) (UniProt P30989); assay: Inhibition of NTS1 receptor at 10 uM by radioligand displacement assay; in short: as §1
[39] = molecular target: Cholecystokinin receptor type A (Homo sapiens) (UniProt P32238); assay: Inhibition of CCK1 receptor at 10 uM by radioligand displacement assay; in short: as §1
[40] = molecular target: 5-hydroxytryptamine receptor 1B (Homo sapiens) (UniProt P28222); assay: Inhibition of 5HT1b receptor at 10 uM by radioligand displacement assay; in short: as §1
[41] = molecular target: Melanocortin receptor 4 (Homo sapiens) (UniProt P32245); assay: Inhibition of MC4 receptor at 10 uM by radioligand displacement assay; in short: as §1
[42] = molecular target: Neuropeptide Y receptor type 1 (Homo sapiens) (UniProt P25929); assay: Inhibition of Y1 receptor at 10 uM by radioligand displacement assay; in short: as §1
[43] = molecular target: Beta-2 adrenergic receptor (Homo sapiens) (UniProt P07550); assay: Inhibition of Beta2 adrenergic receptor at 10 uM by radioligand displacement assay; in short: as §1
Sequence of Beta-2 adrenergic receptor (Homo sapiens) (P07550 whole entry, looked up): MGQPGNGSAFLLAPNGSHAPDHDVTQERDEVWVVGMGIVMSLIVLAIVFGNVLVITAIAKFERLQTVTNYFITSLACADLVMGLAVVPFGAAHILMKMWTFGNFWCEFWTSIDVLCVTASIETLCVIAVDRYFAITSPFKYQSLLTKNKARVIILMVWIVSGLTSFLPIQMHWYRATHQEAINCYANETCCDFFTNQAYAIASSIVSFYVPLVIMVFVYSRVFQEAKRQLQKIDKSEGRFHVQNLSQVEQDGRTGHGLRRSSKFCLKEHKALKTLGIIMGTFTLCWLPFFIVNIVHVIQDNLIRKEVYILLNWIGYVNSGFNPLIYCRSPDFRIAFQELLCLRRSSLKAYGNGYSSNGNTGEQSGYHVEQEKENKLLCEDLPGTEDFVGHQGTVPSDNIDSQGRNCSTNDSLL

Sequence of Thromboxane A2 receptor (Homo sapiens) (P21731 whole entry): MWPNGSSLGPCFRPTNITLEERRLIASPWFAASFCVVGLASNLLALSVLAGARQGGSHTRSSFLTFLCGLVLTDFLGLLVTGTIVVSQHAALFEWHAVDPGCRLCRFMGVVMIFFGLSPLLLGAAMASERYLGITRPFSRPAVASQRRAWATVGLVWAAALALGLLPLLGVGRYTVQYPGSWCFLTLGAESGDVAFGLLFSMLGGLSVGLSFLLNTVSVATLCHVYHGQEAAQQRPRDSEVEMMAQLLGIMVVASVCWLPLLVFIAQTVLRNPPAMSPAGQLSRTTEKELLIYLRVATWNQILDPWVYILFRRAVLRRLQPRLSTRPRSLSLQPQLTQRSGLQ
Sequence of 5-hydroxytryptamine receptor 1B (Homo sapiens) (P28222 whole entry): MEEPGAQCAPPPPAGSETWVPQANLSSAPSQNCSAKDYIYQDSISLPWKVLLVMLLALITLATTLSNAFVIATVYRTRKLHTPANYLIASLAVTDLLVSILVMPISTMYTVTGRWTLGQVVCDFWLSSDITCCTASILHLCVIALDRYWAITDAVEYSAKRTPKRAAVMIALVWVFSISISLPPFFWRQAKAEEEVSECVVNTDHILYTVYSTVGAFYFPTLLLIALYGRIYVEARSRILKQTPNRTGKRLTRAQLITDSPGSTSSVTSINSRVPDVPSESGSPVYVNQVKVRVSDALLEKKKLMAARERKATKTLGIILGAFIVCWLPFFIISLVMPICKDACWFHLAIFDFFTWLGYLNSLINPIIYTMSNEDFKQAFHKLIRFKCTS
Sequence of Neurotensin receptor type 1 (Homo sapiens) (P30989 whole entry): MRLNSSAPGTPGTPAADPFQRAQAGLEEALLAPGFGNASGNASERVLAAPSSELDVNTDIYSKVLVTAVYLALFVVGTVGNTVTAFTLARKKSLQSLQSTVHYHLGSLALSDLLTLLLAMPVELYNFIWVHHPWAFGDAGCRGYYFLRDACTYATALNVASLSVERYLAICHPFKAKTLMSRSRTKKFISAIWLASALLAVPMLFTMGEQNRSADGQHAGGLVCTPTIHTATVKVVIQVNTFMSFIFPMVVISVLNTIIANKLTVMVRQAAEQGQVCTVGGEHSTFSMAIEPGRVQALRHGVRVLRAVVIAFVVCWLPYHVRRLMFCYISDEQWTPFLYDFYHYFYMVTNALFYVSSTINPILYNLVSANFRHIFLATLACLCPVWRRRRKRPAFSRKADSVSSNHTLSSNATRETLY
Sequence of Vasopressin V1a receptor (Homo sapiens) (P37288 whole entry, looked up): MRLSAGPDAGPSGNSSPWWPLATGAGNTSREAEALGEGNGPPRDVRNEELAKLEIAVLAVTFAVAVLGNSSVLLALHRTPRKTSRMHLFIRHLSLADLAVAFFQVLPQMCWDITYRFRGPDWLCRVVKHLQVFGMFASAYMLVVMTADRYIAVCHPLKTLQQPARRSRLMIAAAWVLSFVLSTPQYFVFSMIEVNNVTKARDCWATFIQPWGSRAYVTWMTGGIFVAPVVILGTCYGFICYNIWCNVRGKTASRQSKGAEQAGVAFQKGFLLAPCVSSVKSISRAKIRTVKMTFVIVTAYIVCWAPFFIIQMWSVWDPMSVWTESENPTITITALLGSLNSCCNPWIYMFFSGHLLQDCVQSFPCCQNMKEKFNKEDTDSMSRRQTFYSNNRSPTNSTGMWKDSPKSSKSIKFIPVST
Sequence of 5-hydroxytryptamine receptor 7 (Homo sapiens) (P34969 whole entry): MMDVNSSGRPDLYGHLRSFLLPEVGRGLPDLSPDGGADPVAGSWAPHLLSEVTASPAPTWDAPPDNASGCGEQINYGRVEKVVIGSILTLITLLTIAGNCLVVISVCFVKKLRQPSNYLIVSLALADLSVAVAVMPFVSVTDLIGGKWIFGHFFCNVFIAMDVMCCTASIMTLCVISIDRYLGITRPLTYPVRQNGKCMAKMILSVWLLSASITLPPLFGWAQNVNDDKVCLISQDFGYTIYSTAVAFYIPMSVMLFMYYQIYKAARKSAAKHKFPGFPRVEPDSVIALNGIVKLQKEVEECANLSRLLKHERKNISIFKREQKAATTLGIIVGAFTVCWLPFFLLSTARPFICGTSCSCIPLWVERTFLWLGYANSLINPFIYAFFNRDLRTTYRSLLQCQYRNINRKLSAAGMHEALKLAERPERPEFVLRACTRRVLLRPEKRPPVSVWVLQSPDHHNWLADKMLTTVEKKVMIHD
Sequence of Sodium-dependent noradrenaline transporter (Homo sapiens) (P23975 whole entry): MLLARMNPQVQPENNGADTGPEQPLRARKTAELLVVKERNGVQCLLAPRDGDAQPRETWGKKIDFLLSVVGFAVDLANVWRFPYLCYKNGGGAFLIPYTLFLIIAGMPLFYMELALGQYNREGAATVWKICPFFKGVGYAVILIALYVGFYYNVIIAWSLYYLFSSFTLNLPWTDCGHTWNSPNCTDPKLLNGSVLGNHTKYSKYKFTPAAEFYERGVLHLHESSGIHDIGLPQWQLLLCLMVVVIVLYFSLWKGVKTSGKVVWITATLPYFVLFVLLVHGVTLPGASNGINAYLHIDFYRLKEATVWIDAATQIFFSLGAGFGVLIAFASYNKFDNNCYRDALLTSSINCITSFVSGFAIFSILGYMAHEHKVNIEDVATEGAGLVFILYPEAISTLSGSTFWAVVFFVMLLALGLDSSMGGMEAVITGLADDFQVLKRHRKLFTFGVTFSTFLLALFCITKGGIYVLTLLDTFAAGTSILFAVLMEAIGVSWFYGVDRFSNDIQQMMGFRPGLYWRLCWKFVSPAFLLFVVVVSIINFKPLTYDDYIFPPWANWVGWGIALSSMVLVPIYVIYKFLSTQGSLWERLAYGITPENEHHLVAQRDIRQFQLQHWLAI
Sequence of Cannabinoid receptor 1 (Homo sapiens) (P21554 whole entry): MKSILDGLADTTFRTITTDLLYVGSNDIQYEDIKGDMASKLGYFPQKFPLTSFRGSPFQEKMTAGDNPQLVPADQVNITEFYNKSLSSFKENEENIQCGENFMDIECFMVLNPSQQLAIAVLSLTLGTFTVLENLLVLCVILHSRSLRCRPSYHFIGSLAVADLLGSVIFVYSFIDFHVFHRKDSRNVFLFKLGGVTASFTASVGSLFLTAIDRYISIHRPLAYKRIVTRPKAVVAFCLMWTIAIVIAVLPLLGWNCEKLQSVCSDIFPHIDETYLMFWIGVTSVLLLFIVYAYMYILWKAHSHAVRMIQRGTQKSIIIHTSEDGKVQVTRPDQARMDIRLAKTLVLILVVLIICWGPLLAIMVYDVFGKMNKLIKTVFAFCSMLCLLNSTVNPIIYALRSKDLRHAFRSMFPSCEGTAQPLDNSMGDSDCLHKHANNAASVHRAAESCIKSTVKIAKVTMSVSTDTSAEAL
Sequence of Galanin receptor type 2 (Homo sapiens) (O43603 whole entry): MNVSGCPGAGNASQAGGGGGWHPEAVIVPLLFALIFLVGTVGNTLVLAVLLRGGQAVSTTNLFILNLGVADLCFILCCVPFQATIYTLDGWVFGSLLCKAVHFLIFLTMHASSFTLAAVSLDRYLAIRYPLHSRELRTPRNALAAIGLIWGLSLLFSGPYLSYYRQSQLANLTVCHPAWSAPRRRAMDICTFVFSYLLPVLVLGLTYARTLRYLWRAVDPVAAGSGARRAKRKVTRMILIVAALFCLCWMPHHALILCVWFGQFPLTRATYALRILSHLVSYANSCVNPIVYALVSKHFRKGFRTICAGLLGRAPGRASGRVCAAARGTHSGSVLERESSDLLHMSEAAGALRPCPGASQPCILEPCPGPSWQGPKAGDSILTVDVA
Sequence of Muscarinic acetylcholine receptor M2 (Homo sapiens) (P08172 whole entry): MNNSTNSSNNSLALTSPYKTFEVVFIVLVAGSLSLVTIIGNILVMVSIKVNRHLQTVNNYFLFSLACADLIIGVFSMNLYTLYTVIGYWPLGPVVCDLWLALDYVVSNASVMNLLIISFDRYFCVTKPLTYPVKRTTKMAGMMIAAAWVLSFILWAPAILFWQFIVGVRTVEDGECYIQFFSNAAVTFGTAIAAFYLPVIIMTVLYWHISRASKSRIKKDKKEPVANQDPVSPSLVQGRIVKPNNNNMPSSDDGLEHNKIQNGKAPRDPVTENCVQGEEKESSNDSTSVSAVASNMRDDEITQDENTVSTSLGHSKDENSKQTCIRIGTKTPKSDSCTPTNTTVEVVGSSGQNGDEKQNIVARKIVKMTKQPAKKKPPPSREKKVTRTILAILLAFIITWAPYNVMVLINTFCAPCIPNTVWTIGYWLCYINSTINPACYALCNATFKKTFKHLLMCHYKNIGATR
Sequence of Histamine H1 receptor (Homo sapiens) (P35367 whole entry): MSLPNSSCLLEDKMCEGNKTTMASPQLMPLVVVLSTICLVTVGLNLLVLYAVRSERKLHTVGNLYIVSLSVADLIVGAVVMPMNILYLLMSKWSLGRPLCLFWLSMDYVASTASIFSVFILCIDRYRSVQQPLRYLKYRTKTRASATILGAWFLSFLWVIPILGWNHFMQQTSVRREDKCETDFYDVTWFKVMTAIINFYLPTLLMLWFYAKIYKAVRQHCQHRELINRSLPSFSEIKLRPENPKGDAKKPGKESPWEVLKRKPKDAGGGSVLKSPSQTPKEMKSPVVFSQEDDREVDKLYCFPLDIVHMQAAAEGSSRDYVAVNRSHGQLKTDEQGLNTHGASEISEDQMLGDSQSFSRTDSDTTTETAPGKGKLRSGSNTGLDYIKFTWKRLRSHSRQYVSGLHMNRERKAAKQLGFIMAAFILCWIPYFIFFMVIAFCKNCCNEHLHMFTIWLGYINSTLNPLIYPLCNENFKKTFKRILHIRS

inhibition [1]: inactive
inhibition [2]: inactive
inhibition [3]: inactive
inhibition [4]: inactive
inhibition [5]: inactive
inhibition [6]: inactive
inhibition [7]: inactive
inhibition [8]: inactive
inhibition [9]: inactive
inhibition [10]: inactive
inhibition [11]: inactive
inhibition [12]: inactive
inhibition [13]: inactive
inhibition [14]: inactive
inhibition [15]: inactive
inhibition [16]: inactive
inhibition [17]: inactive
inhibition [18]: inactive
inhibition [19]: inactive
inhibition [20]: inactive
inhibition [21]: inactive
inhibition [22]: inactive
inhibition [23]: inactive
inhibition [24]: inactive
inhibition [25]: inactive
inhibition [26]: inactive
inhibition [27]: inactive
inhibition [28]: inactive
inhibition [29]: inactive
IC50 [30]: 29 nM
inhibition [31]: inactive
inhibition [33]: inactive
inhibition [34]: inactive
inhibition [35]: inactive
inhibition [36]: inactive
inhibition [37]: inactive
inhibition [38]: inactive
inhibition [39]: inactive
inhibition [40]: inactive
inhibition [41]: inactive
inhibition [42]: inactive
inhibition [43]: inactive
SMILES: Cc1cc(NS(C)(=O)=O)ccc1-n1c(CCC(=O)O)ccc1-c1ccc(-n2ccnc2)cc1
IC50 [32]: > 150000 nM

inhibition [1]: inactive
inhibition [2]: inactive
inhibition [3]: inactive
inhibition [4]: inactive
inhibition [5]: inactive
inhibition [6]: inactive
inhibition [7]: inactive
inhibition [8]: inactive
inhibition [9]: inactive
inhibition [10]: inactive
inhibition [11]: inactive
inhibition [12]: inactive
inhibition [13]: inactive
inhibition [14]: inactive
inhibition [15]: inactive
inhibition [16]: inactive
inhibition [17]: inactive
inhibition [18]: inactive
inhibition [19]: inactive
inhibition [20]: inactive
inhibition [21]: inactive
inhibition [22]: inactive
inhibition [23]: inactive
inhibition [24]: inactive
inhibition [25]: inactive
inhibition [26]: inactive
inhibition [27]: inactive
inhibition [28]: inactive
inhibition [29]: inactive
IC50 [30]: 43 nM
inhibition [31]: inactive
inhibition [33]: inactive
inhibition [34]: inactive
inhibition [35]: inactive
inhibition [36]: inactive
inhibition [37]: inactive
inhibition [38]: inactive
inhibition [39]: inactive
inhibition [40]: inactive
inhibition [41]: inactive
inhibition [42]: inactive
inhibition [43]: inactive
SMILES: Cc1cc(NS(C)(=O)=O)ccc1-n1c(CCC(=O)O)ccc1-c1ccc(-n2ccnc2C)s1
IC50 [32]: > 150000 nM
